Source: ChEMBL document CHEMBL4396900, “Extending Cross Metathesis To Identify Selective HDAC Inhibitors: Synthesis, Biological Activities, and Modeling” (ACS Med Chem Lett, 2019)
The source made the active and inactive calls. The rule behind the calls is not given here.

Assays:
[1] = cells; assay type: functional, cell-based; conditions: Homo sapiens, 72 h
[2] = cells; assay type: functional, cell-based; conditions: Homo sapiens, 72 h; remark: listed apart in the source
[3] = tested on: A549; experiment: cells; assay type: functional, cell-based; conditions: Homo sapiens, A549, 72 h
[4] = cells; assay type: functional, cell-based; conditions: Homo sapiens, 72 h; remark: listed apart in the source
[5] = target: NAD-dependent protein deacetylase sirtuin-2 (Homo sapiens, UniProt Q8IXJ6); experiment: Inhibition of human recombinant sirtuin 2 using fluoro-lysine sirtuin 2 deacetylase substrate measured after 60 mins by fluorimetry assay
NAD-dependent protein deacetylase sirtuin-2, sequence (Q8IXJ6 whole entry): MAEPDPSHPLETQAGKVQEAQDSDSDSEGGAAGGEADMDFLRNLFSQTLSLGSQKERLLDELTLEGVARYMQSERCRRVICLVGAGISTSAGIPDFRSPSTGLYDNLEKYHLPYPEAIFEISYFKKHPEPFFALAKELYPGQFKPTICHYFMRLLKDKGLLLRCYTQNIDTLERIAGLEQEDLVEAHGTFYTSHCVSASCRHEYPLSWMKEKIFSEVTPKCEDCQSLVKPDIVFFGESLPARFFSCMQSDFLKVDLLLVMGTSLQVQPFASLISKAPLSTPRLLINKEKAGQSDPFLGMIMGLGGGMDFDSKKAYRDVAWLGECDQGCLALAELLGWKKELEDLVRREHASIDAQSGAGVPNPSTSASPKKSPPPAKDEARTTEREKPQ

[6] = target: Histone deacetylase 9 (Homo sapiens, UniProt Q9UKV0); experiment: Inhibition of human recombinant HDAC9 using fluorogenic HDAC substrate class 2a measured after 30 mins by fluorimetry assay
[7] = target: Histone deacetylase 8 (Homo sapiens, UniProt Q9BY41); experiment: Inhibition of human recombinant HDAC8 using fluorogenic HDAC substrate measured after 60 mins by fluorimetry assay
[8] = target: Histone deacetylase; assay type: cell-based, Homo sapiens
[9] = target: T1, Histone deacetylase 1 (Homo sapiens, UniProt Q13547); experiment: Inhibition of human recombinant HDAC1 at 10 uM using fluorogenic HDAC substrate measured after 15 mins by fluorimetry assay relative to control
T1 sequence (Q13547 whole entry): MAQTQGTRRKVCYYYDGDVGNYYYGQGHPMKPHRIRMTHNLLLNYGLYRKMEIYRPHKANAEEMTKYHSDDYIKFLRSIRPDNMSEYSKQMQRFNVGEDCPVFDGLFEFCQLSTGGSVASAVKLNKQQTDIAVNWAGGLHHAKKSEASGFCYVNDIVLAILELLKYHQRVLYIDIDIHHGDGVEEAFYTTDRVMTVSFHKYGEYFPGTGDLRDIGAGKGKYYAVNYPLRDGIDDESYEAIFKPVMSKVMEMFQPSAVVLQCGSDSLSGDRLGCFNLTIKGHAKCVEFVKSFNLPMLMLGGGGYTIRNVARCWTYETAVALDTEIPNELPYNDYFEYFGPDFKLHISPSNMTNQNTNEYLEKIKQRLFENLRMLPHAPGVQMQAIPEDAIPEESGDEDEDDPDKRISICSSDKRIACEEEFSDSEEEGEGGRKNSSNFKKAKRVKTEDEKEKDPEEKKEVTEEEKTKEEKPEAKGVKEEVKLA

[10] = target: T2, Histone deacetylase 2 (Homo sapiens, UniProt Q92769); experiment: Inhibition of human recombinant HDAC2 at 10 uM using fluorogenic HDAC substrate measured after 15 mins by fluorimetry assay relative to control
T2 sequence (Q92769 whole entry): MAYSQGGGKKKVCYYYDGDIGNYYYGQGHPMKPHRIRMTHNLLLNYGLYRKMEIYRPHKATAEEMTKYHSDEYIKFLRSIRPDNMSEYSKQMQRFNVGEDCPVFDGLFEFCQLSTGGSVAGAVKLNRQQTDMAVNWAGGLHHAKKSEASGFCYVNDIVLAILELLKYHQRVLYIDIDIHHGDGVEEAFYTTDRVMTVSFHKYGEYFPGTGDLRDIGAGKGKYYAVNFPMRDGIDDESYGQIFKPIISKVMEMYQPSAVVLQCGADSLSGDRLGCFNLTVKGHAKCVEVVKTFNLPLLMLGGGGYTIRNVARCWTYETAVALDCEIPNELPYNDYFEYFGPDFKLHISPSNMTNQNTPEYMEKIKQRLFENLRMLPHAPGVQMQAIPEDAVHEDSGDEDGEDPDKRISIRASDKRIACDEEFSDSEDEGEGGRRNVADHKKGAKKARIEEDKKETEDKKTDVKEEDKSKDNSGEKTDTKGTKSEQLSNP

[11] = target: T3, Histone deacetylase 3 (Homo sapiens, UniProt O15379); experiment: Inhibition of human recombinant HDAC3 at 10 uM using fluorogenic HDAC substrate measured after 10 mins by fluorimetry assay relative to control
T3 sequence (O15379 whole entry): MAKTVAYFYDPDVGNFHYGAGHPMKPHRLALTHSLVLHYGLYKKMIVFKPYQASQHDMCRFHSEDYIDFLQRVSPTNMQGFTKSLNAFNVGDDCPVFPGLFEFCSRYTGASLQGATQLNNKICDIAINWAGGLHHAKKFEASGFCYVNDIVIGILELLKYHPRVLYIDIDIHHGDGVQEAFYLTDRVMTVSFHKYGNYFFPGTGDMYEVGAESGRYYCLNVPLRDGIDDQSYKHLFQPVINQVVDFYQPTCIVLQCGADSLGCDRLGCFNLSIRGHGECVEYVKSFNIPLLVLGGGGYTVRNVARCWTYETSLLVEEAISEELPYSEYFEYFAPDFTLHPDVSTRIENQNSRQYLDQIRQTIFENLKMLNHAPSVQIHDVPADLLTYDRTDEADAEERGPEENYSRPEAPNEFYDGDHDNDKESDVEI

[12] = target: T4, Histone deacetylase 4 (Homo sapiens, UniProt P56524); experiment: Inhibition of human recombinant HDAC4 at 10 uM using fluorogenic HDAC substrate class 2a measured after 30 mins by fluorimetry assay relative to control
T4 sequence (P56524 whole entry): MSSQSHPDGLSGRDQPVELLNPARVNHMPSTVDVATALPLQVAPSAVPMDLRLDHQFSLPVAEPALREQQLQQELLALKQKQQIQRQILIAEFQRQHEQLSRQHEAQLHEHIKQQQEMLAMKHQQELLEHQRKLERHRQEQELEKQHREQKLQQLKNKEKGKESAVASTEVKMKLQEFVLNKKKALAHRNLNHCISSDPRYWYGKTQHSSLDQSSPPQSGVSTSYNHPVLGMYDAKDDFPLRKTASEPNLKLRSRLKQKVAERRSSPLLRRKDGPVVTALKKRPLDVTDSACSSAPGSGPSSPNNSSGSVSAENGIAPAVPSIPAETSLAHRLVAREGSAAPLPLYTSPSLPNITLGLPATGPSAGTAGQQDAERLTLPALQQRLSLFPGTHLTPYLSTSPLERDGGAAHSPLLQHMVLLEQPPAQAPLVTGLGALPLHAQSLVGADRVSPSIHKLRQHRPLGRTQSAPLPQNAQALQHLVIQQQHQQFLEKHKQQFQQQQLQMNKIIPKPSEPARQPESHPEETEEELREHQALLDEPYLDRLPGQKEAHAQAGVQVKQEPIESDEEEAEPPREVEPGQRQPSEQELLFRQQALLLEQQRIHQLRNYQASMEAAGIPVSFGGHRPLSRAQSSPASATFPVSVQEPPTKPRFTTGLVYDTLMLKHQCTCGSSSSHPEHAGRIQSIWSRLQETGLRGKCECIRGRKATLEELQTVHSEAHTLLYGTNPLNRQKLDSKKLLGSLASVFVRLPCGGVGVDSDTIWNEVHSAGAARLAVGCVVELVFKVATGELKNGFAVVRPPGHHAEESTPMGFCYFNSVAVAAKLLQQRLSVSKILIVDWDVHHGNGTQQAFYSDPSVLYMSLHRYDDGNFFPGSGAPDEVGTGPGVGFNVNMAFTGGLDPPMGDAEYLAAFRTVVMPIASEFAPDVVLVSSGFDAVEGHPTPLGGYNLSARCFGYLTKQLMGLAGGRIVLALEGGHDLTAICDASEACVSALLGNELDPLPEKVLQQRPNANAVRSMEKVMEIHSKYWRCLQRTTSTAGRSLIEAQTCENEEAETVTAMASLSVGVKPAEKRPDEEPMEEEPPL

[13] = target: T5, Histone deacetylase 5 (Homo sapiens, UniProt Q9UQL6); experiment: Inhibition of human recombinant HDAC5 at 10 uM using fluorogenic HDAC substrate class 2a measured after 30 mins by fluorimetry assay relative to control
T5 sequence (Q9UQL6 whole entry): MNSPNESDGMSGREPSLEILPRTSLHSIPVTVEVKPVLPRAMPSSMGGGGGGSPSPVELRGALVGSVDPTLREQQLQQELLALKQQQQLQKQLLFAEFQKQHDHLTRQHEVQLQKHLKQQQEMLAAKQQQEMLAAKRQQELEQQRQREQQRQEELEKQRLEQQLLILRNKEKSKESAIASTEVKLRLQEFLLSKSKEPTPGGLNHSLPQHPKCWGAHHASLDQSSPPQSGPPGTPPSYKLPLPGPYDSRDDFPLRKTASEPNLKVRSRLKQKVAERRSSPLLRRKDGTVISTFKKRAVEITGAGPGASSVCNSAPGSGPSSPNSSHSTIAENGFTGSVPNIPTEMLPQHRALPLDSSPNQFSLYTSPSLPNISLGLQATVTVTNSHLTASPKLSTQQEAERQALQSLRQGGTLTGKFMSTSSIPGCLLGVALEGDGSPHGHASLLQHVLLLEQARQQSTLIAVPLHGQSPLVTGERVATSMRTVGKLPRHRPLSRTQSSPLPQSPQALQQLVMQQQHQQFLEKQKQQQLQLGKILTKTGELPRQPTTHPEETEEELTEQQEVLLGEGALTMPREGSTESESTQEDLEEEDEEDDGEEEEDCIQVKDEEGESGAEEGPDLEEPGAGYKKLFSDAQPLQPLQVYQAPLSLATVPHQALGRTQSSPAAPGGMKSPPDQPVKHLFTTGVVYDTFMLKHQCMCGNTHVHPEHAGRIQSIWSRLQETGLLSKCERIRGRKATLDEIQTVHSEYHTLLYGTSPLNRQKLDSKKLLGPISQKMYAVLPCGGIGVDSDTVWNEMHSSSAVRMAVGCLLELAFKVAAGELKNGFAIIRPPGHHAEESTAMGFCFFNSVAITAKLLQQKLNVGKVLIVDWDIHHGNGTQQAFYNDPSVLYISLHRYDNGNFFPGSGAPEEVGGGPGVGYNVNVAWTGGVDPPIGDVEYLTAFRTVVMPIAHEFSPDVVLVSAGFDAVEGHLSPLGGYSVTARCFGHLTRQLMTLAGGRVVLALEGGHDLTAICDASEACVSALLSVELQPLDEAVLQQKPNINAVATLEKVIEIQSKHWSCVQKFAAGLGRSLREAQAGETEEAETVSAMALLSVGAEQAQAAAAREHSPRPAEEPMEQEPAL

[14] = target: T6, Protein deacetylase HDAC6 (Homo sapiens) (UniProt Q9UBN7); experiment: Inhibition of human recombinant HDAC6 at 10 uM using fluorogenic HDAC substrate measured after 30 mins by fluorimetry assay relative to control
T6 sequence (whole entry): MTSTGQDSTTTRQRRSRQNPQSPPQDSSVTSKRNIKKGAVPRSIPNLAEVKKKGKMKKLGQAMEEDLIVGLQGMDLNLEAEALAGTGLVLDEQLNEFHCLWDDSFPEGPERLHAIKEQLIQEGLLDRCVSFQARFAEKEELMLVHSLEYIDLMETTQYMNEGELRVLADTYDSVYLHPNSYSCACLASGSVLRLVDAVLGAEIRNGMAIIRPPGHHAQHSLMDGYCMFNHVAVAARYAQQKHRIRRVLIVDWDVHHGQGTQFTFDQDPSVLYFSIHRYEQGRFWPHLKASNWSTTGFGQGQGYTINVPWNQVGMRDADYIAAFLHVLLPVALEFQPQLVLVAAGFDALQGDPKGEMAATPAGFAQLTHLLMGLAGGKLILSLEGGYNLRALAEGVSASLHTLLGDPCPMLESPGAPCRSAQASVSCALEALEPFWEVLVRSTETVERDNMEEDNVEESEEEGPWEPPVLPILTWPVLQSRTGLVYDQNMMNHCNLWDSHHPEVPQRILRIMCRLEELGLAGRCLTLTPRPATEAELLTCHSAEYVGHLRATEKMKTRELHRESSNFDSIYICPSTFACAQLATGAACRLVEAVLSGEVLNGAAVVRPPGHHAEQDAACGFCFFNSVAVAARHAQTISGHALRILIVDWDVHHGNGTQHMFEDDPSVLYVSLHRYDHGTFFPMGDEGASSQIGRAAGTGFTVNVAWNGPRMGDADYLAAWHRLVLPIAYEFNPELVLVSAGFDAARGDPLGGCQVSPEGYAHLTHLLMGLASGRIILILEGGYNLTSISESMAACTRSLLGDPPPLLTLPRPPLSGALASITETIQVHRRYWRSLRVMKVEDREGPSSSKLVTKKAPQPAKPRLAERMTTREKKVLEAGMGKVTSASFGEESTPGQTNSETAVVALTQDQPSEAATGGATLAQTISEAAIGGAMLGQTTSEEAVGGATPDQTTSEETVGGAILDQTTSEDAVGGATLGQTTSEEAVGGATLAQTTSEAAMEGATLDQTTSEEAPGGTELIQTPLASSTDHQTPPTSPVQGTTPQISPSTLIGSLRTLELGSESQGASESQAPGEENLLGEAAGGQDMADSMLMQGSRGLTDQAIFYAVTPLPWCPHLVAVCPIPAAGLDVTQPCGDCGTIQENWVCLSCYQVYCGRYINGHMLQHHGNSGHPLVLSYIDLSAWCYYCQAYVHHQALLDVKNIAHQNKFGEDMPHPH

[15] = target: Histone deacetylase 8 (Homo sapiens) (UniProt Q9BY41); experiment: Inhibition of human recombinant HDAC8 at 10 uM using fluorogenic HDAC substrate measured after 60 mins by fluorimetry assay relative to control
[16] = target: Polyamine deacetylase HDAC10 (Homo sapiens) (UniProt Q969S8); experiment: Inhibition of human recombinant HDAC10 at 10 uM using fluorogenic HDAC substrate measured after 45 mins by fluorimetry assay relative to control
[17] = target: Histone deacetylase 11 (Homo sapiens) (UniProt Q96DB2); experiment: Inhibition of human recombinant HDAC11 at 10 uM using fluorogenic HDAC substrate class 2a measured after 30 mins by fluorimetry assay relative to control
[18] = target: NAD-dependent protein deacetylase sirtuin-1 (Homo sapiens) (UniProt Q96EB6); experiment: Inhibition of human recombinant sirtuin 1 at 10 uM using fluorogenic HDAC substrate measured after 20 mins by fluorimetry assay relative to control
NAD-dependent protein deacetylase sirtuin-1 (Homo sapiens), sequence (Q96EB6 whole entry): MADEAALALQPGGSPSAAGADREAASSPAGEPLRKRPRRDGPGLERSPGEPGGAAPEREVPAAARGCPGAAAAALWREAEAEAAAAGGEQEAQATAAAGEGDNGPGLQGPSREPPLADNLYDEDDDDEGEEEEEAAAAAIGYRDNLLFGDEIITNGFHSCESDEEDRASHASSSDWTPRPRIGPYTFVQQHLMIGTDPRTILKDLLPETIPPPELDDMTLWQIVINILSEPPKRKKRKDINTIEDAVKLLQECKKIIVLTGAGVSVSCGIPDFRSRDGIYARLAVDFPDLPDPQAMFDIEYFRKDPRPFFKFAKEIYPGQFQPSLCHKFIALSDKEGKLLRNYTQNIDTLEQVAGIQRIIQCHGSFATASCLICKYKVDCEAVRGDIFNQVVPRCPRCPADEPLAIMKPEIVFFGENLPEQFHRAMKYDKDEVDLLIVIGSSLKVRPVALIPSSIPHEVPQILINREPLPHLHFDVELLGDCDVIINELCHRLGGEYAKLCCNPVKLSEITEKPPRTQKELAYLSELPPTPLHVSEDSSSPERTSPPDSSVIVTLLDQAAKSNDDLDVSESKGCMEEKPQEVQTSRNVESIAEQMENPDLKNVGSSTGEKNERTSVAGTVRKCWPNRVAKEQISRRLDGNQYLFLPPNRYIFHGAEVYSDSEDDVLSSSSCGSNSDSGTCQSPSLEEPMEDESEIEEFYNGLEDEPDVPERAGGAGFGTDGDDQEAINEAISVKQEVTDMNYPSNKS

[19] = target: NAD-dependent protein deacetylase sirtuin-3, mitochondrial (Homo sapiens) (UniProt Q9NTG7); experiment: Inhibition of human recombinant sirtuin 3 at 10 uM using fluoro-lysine sirtuin 2 deacetylase substrate measured after 45 mins by fluorimetry assay relative to control
[20] = target: T1, Histone deacetylase 1; experiment: Inhibition of human recombinant HDAC1 using fluorogenic HDAC substrate measured after 15 mins by fluorimetry assay
[21] = target: T2, Histone deacetylase 2; experiment: Inhibition of human recombinant HDAC2 using fluorogenic HDAC substrate measured after 15 mins by fluorimetry assay
[22] = target: T3, Histone deacetylase 3
[23] = target: T4, Histone deacetylase 4; experiment: Inhibition of human recombinant HDAC4 using fluorogenic HDAC substrate class 2a measured after 30 mins by fluorimetry assay
[24] = target: T5, Histone deacetylase 5; experiment: Inhibition of human recombinant HDAC5 using fluorogenic HDAC substrate class 2a measured after 30 mins by fluorimetry assay
[25] = target: Protein deacetylase HDAC6 (Homo sapiens, UniProt Q9UBN7); experiment: Inhibition of human recombinant HDAC6 using fluorogenic HDAC substrate measured after 30 mins by fluorimetry assay
[26] = target: Histone deacetylase 7 (Homo sapiens, UniProt Q8WUI4); experiment: Inhibition of human recombinant HDAC7 using fluorogenic HDAC substrate class 2a measured after 45 mins by fluorimetry assay
[27] = species: Homo sapiens; experiment: Selectivity ratio of IC50 for human recombinant HDAC10 to IC50 for human recombinant HDAC6
[28] = species: Homo sapiens; experiment: Selectivity ratio of IC50 for human recombinant HDAC11 to IC50 for human recombinant HDAC6
[29] = species: Homo sapiens; experiment: Selectivity ratio of IC50 for human recombinant HDAC8 to IC50 for human recombinant HDAC6
[30] = species: Homo sapiens; experiment: Selectivity ratio of IC50 for human recombinant HDAC3 to IC50 for human recombinant HDAC6
[31] = species: Homo sapiens; experiment: Selectivity ratio of IC50 for human recombinant HDAC2 to IC50 for human recombinant HDAC6
[32] = species: Homo sapiens; experiment: Selectivity ratio of IC50 for human recombinant HDAC1 to IC50 for human recombinant HDAC6
[33] = target: Histone deacetylase 11 (Homo sapiens, UniProt Q96DB2); experiment: Inhibition of human recombinant HDAC11 using fluorogenic HDAC substrate class 2a measured after 30 mins by fluorimetry assay
[34] = target: Polyamine deacetylase HDAC10 (Homo sapiens, UniProt Q969S8); experiment: Inhibition of human recombinant HDAC10 using fluorogenic HDAC substrate measured after 45 mins by fluorimetry assay
[35] = target: T6, Protein deacetylase HDAC6 (Homo sapiens); experiment: Inhibition of HDAC6 in human Meso163 cells assessed as increase in histone H3 acetylation at 20 uM measured after 6 to 20 hrs by Western blot analysis; assay type: cell-based
In short: (§1)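 Meso 163 mesothelioma and A549 lung adenocarcinoma cells exposed to agent for 6 or 20 h; histone H3 and alpha-tubulin acetylation analysed by western blot with molecular-weight markers.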

[36] = target: T6, Protein deacetylase HDAC6 (Homo sapiens); experiment: Inhibition of HDAC6 in human Meso163 cells assessed as increase in alpha tubulin acetylation at 20 uM measured after 6 to 20 hrs by Western blot analysis; assay type: cell-based
In short: as §1

[37] = target: T6, Protein deacetylase HDAC6 (Homo sapiens); experiment: Inhibition of HDAC6 in human A549 cells assessed as increase in histone H3 acetylation at 20 uM measured after 6 to 20 hrs by Western blot analysis; assay type: cell-based
In short: as §1

[38] = target: T6, Protein deacetylase HDAC6 (Homo sapiens); experiment: Inhibition of HDAC6 in human A549 cells assessed as increase in alpha tubulin acetylation at 20 uM measured after 6 to 20 hrs by Western blot analysis; assay type: cell-based
In short: as §1

[39] = target: T6, Protein deacetylase HDAC6 (Homo sapiens); experiment: Inhibition of HDAC6 in human Meso163 cells assessed as upregulation of E-cadherin mRNA expression at 20 uM after 24 hrs by RT-Sybr green PCR analysis; assay type: cell-based
In short: (§2)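 Meso 163 and A549 cells treated for 24 h; E-cadherin, Sema-3F and p21 mRNA quantified by real-time PCR; means ± S.E.M. of four independent experiments.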

[40] = target: T6, Protein deacetylase HDAC6 (Homo sapiens); experiment: Inhibition of HDAC6 in human Meso163 cells assessed as upregulation of semaphorin 3F mRNA expression at 20 uM after 24 hrs by RT-Sybr green PCR analysis; assay type: cell-based
In short: as §2

[41] = target: T6, Protein deacetylase HDAC6 (Homo sapiens); experiment: Inhibition of HDAC6 in human Meso163 cells assessed as upregulation of p21 mRNA expression at 20 uM after 24 hrs by RT-Sybr green PCR analysis; assay type: cell-based
In short: as §2

[42] = target: T6, Protein deacetylase HDAC6 (Homo sapiens); experiment: Inhibition of HDAC6 in human A549 cells assessed as upregulation of E-cadherin mRNA expression at 20 uM after 24 hrs by RT-Sybr green PCR analysis; assay type: cell-based
In short: as §2

[43] = target: T6, Protein deacetylase HDAC6 (Homo sapiens); experiment: Inhibition of HDAC6 in human A549 cells assessed as upregulation of semaphorin 3F mRNA expression at 20 uM after 24 hrs by RT-Sybr green PCR analysis; assay type: cell-based
In short: as §2

[44] = target: T6, Protein deacetylase HDAC6 (Homo sapiens); experiment: Inhibition of HDAC6 in human A549 cells assessed as upregulation of p21 mRNA expression at 20 uM after 24 hrs by RT-Sybr green PCR analysis; assay type: cell-based
In short: as §2

## CC(=O)Nc1ccc(C(=O)Nc2ccccc2N)cc1 [TACEDINALINE]
[1]
  IC50: 7.83 µM
[2]
  IC50: 15.8 µM
[3]
  IC50: 16 µM
[4]
  IC50: 3.9 µM

## Cc1ccc(C(=O)Nc2ccc(S(=O)(=O)O)c3cc(S(=O)(=O)O)cc(S(=O)(=O)O)c23)cc1NC(=O)c1cccc(NC(=O)Nc2cccc(C(=O)Nc3cc(C(=O)Nc4ccc(S(=O)(=O)O)c5cc(S(=O)(=O)O)cc(S(=O)(=O)O)c45)ccc3C)c2)c1 [SURAMIN]
[5]
  IC50: 17 µM

## COC(=O)c1ccc2ccccc2c1OCCCCCCCC(=O)NO
[6]
  IC50: Not Active
[7]
  IC50: 1.6 µM
[8]
  EC50: 7.84 µM
[1]
  IC50: 15.6 µM
[2]
  IC50: 15.9 µM
[3]
  IC50: 62.4 µM
[4]
  IC50: 15.7 µM
[9]
  inhibition: 84.7%
[10]
  inhibition: 67.1%
[11]
  inhibition: 87.9%
[12]
  inhibition: -4.8%
[13]
  inhibition: 2.8%
[14]
  inhibition: 104%
[15]
  inhibition: 93.1%
[16]
  inhibition: 82.3%
[17]
  inhibition: 57.2%
[18]
  inhibition: -2.6%
[19]
  inhibition: -8.2%
[20]
  IC50: 3.5 µM
[21]
  IC50: 3.4 µM
[22]
  IC50: 1 µM
[23]
  IC50: Not Active
[24]
  IC50: Not Active
[25]
  IC50: 0.095 µM
[26]
  IC50: Not Active
[27]
  Ratio IC50: 17 to 37
[28]
  Ratio IC50: 17 to 37
[29]
  Ratio IC50: 17 to 37
[30]
  Ratio IC50: 10
[31]
  Ratio IC50: 17 to 37
[32]
  Ratio IC50: 17 to 37
[33]
  IC50: 6.6 µM
[34]
  IC50: 1.6 µM
[35]
  Activity: Active
[36]
  Activity: Active
[37]
  Activity: Active
[38]
  Activity: Active
[39]
  Activity: Active
[40]
  Activity: Active
[41]
  Activity: Active
[42]
  Activity: Active
[43]
  Activity: Active
[44]
  Activity: Active

## COC(=O)c1ccc2ccccc2c1OCCCCCCCC(=O)Nc1ccccc1N
[8]
  EC50: 8.14 µM
